≈ marks a conversion by molar mass, not a printed value. Calls of active or inactive are those of the source. The calls are words filed in the database; no cut-off is given here.
Experiments:
Staphylococcus aureus [1] = experiment: Antibacterial activity against Staphylococcus aureus ATCC 6538P assessed as diameter of zone inhibition measured after 18 hrs by CLSI disc diffusion method; type: functional
In short: (§1)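 Disc diffusion on Mueller-Hinton II agar. Compounds dissolved in DMSO. Strains stored at -80 °C and subcultured twice on tryptic soy agar before testing. Inhibition zones read after 35 °C, 18 h.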

Serratia marcescens = experiment: Antibacterial activity against Serratia marcescens ATCC 13880 measured after 18 hrs by CLSI broth dilution method; type: functional; conditions: ATCC 13880, 18 h
In short: (§2)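 Broth MIC in Mueller-Hinton II broth following CLSI, compounds dissolved in DMSO. Strains subcultured twice on tryptic soy agar before testing. Growth read after 35 °C, 18 h.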

[2] = Dissociation constant, pKa1 of compound in 0.1 M NaOH by potentiometric analysis; type: physicochemical
Candida albicans [3] = experiment: Antifungal activity against Candida albicans ATCC 90028 assessed as decrease in fungal cell growth at 0.78 to 12.5 mg/L incubated for 24 hrs by CLSI broth dilution method; type: functional; conditions: ATCC 90028, 24 h
In short: (§3)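 Yeast broth dilution in RPMI 1640 with 2% glucose, compounds in DMSO. Yeasts pre-grown on Sabouraud dextrose agar. Growth read after 35 °C, 24 h.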

Candida parapsilosis = experiment: Antifungal activity against Candida parapsilosis ATCC 22019 assessed as decrease in fungal cell growth at 0.78 to 12.5 mg/L incubated for 24 hrs by CLSI broth dilution method; type: functional; conditions: Lodderomyces parapsilosis, ATCC 22019, 24 h; in short: as §3
Candida tropicalis = experiment: Antifungal activity against Candida tropicalis IBA 171 assessed as decrease in fungal cell growth at 0.78 to 12.5 mg/L incubated for 24 hrs by CLSI broth dilution method; type: functional; conditions: IBA 171, 24 h; in short: as §3
Pichia kudriavzevii [4] = experiment: Antifungal activity against Candida krusei ATCC 6258 assessed as decrease in fungal cell growth at 0.78 to 12.5 mg/L incubated for 24 hrs by CLSI broth dilution method; type: functional; conditions: ATCC 6258, 24 h; in short: as §3
Candida albicans [5] = experiment: Antifungal activity against Candida albicans ATCC 90028 assessed as diameter of zone inhibition incubated for 24 hrs by CLSI disc diffusion method; type: functional
In short: (§4)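 Yeast disc diffusion on Mueller-Hinton agar supplemented with 2% glucose and 0.5 mg/L methylene blue. Compounds in DMSO. Yeasts subcultured on Sabouraud dextrose agar before testing. Zones read after 35 °C, 24 h.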

[6] = tested on: Meyerozyma guilliermondii; experiment: Antifungal activity against Candida guilliermondii IBA 155 assessed as diameter of zone inhibition incubated for 24 hrs by CLSI disc diffusion method; type: functional; in short: as §4
Pichia kudriavzevii [7] = experiment: Antifungal activity against Candida krusei ATCC 6258 assessed as diameter of zone inhibition incubated for 24 hrs by CLSI disc diffusion method; type: functional; in short: as §4
Saccharomyces cerevisiae = experiment: Antifungal activity against Saccharomyces cerevisiae ATCC 9763 diameter of zone inhibition incubated for 24 hrs by CLSI disc diffusion method; type: functional
In short: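 Disc-diffusion run on Mueller-Hinton II agar with 2% glucose and 0.5 mg/L methylene blue, using compounds in DMSO. Yeast was precultured on Sabouraud dextrose agar (24–48 h, 30 °C). Zones read after 24 h at 35 °C.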

Staphylococcus aureus [8] = experiment: Antibacterial activity against Staphylococcus aureus ATCC 6538P measured after 18 hrs by CLSI broth dilution method; type: functional; in short: as §2
Enterococcus faecium [9] = experiment: Antibacterial activity against Enterococcus faecium ATCC 6057 measured after 18 hrs by CLSI broth dilution method; type: functional; conditions: ATCC 6057, 18 h; in short: as §2
Enterococcus faecalis = experiment: Antibacterial activity against Enterococcus faecalis ATCC 29212 assessed as diameter of zone inhibition measured after 18 hrs by CLSI disc diffusion method; type: functional; in short: as §1
Enterococcus faecium [10] = experiment: Antibacterial activity against Enterococcus faecium ATCC 6057 assessed as diameter of zone inhibition measured after 18 hrs by CLSI disc diffusion method; type: functional; in short: as §1
Bacillus subtilis = experiment: Antibacterial activity against Bacillus subtilis ATCC 6633 assessed as diameter of zone inhibition measured after 18 hrs by CLSI disc diffusion method; type: functional; in short: as §1
Escherichia coli [11] = experiment: Antibacterial activity against Escherichia coli ATCC 25922 measured after 18 hrs by CLSI broth dilution method; type: functional; conditions: ATCC 25922, 18 h; in short: as §2
Proteus mirabilis [12] = experiment: Antibacterial activity against Proteus mirabilis ATCC 12453 measured after 18 hrs by CLSI broth dilution method; type: functional; conditions: ATCC 12453, 18 h; in short: as §2
Enterobacter cloacae [13] = experiment: Antibacterial activity against Enterobacter cloacae DSM 6234 measured after 18 hrs by CLSI broth dilution method; type: functional; conditions: DSM 6234, 18 h; in short: as §2
[14] = tested on: Bordetella bronchiseptica; experiment: Antibacterial activity against Bordetella bronchiseptica ATCC 4617 measured after 18 hrs by CLSI broth dilution method; type: functional; conditions: ATCC 4617, 18 h; in short: as §2
Acinetobacter baumannii [15] = experiment: Antibacterial activity against Acinetobacter baumannii ATCC 19606 measured after 18 hrs by CLSI broth dilution method; type: functional; conditions: ATCC 19606, 18 h; in short: as §2
[16] = tested on: Stenotrophomonas maltophilia; experiment: Antibacterial activity against Stenotrophomonas maltophilia ATCC 13637 measured after 18 hrs by CLSI broth dilution method; type: functional; conditions: ATCC 13637, 18 h; in short: as §2
Escherichia coli [17] = experiment: Antibacterial activity against Escherichia coli ATCC 25922 assessed as diameter of zone inhibition measured after 18 hrs by CLSI disc diffusion method; type: functional; in short: as §1
Proteus mirabilis [18] = experiment: Antibacterial activity against Proteus mirabilis ATCC 12453 assessed as diameter of zone inhibition measured after 18 hrs by CLSI disc diffusion method; type: functional; in short: as §1
Enterobacter cloacae [19] = experiment: Antibacterial activity against Enterobacter cloacae DSM 6234 assessed as diameter of zone inhibition measured after 18 hrs by CLSI disc diffusion method; type: functional; in short: as §1
Pseudomonas aeruginosa [20] = experiment: Antibacterial activity against Pseudomonas aeruginosa ATCC 27853 assessed as diameter of zone inhibition measured after 18 hrs by CLSI disc diffusion method; type: functional, organism-based; in short: as §1
Acinetobacter baumannii [21] = experiment: Antibacterial activity against Acinetobacter baumannii ATCC 19606 assessed as diameter of zone inhibition measured after 18 hrs by CLSI disc diffusion method; type: functional; in short: as §1
[22] = tested on: Stenotrophomonas maltophilia; experiment: Antibacterial activity against Stenotrophomonas maltophilia ATCC 13637 assessed as diameter of zone inhibition measured after 18 hrs by CLSI disc diffusion method; type: functional; in short: as §1
Burkholderia cepacia = experiment: Antibacterial activity against Burkholderia cepacia ATCC 25416 assessed as diameter of zone inhibition measured after 18 hrs by CLSI disc diffusion method; type: functional; in short: as §1
[23] = tested on: Bordetella bronchiseptica; experiment: Antibacterial activity against Bordetella bronchiseptica ATCC 4617 assessed as diameter of zone inhibition measured after 18 hrs by CLSI disc diffusion method; type: functional; in short: as §1
Enterobacter cloacae [24] = experiment: Antibacterial activity against Enterobacter cloacae DSM 6234 assessed as fold reduction of MIC in presence of efflux pump inhibitor PAbetaN incubated for 18 hrs by broth microdilution method; type: functional
In short: (§5)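 MICs determined with and without PAβN at 50 mg/L in Mueller-Hinton broth containing 1 mM MgSO₄. 2-fold serial dilutions per CLSI. Fold change taken from the paired MICs after 35 °C, 18 h.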

Pseudomonas aeruginosa [25] = experiment: Antibacterial activity against Pseudomonas aeruginosa ATCC 27853 assessed as fold reduction of MIC in presence of efflux pump inhibitor PAbetaN incubated for 18 hrs microdilution method; type: functional; in short: as §5
[26] = tested on: Stenotrophomonas maltophilia; experiment: Antibacterial activity against Stenotrophomonas maltophilia ATCC 13637 assessed as fold reduction of MIC in presence of efflux pump inhibitor PAbetaN incubated for 18 hrs by broth microdilution method; type: functional; in short: as §5

| MIC (Serratia marcescens) | pKa [2] | MIC (Candida albicans [3]) | MIC (Candida parapsilosis) | MIC (Candida tropicalis) | MIC (Pichia kudriavzevii [4]) | MIC (Staphylococcus aureus [8]) | MIC (Enterococcus faecium [9]) | MIC (Escherichia coli [11]) | MIC (Proteus mirabilis [12]) | MIC (Enterobacter cloacae [13]) | MIC [14] | Structure (SMILES) | diameter of the inhibition zone (DIZ) (Staphylococcus aureus [1]) | diameter of the inhibition zone (DIZ) (Candida albicans [5]) | diameter of the inhibition zone (DIZ) [6] | diameter of the inhibition zone (DIZ) (Pichia kudriavzevii [7]) | diameter of the inhibition zone (DIZ) (Saccharomyces cerevisiae) | diameter of the inhibition zone (DIZ) (Enterococcus faecalis) | diameter of the inhibition zone (DIZ) (Enterococcus faecium [10]) | diameter of the inhibition zone (DIZ) (Bacillus subtilis) | further results |
| --- | --- | --- | --- | --- | --- | --- | --- | --- | --- | --- | --- | --- | --- | --- | --- | --- | --- | --- | --- | --- | --- |
| > 400 µg/mL | 5.6 | 400 µg/mL (≈ 1790 µM) | 400 µg/mL (≈ 1790 µM) | 200 µg/mL (≈ 893 µM) | > 400 µg/mL | 25 µg/mL (≈ 112 µM) | 200 µg/mL (≈ 893 µM) | > 400 µg/mL | > 400 µg/mL | > 400 µg/mL | > 400 µg/mL | C[Si]1(C)OB(O)c2cc(C=O)cc(F)c21 | 22 mm | inactive | inactive | inactive | inactive | inactive | inactive | 22 mm | MIC (Acinetobacter baumannii [15]): > 400 µg/mL; MIC [16]: > 400 µg/mL; diameter of the inhibition zone (DIZ) (Escherichia coli [17]): inactive; diameter of the inhibition zone (DIZ) (Proteus mirabilis [18]): inactive; diameter of the inhibition zone (DIZ) (Enterobacter cloacae [19]): inactive; diameter of the inhibition zone (DIZ) (Pseudomonas aeruginosa [20]): inactive; diameter of the inhibition zone (DIZ) (Acinetobacter baumannii [21]): inactive; diameter of the inhibition zone (DIZ) [22]: inactive; diameter of the inhibition zone (DIZ) (Burkholderia cepacia): inactive; diameter of the inhibition zone (DIZ) [23]: inactive; fold change (FC) (Enterobacter cloacae [24]): 16; fold change (FC) (Pseudomonas aeruginosa [25]): 4; fold change (FC) [26]: 8 |
| > 400 µg/mL | 5.8 | > 400 µg/mL | 400 µg/mL (≈ 1640 µM) | > 400 µg/mL | 400 µg/mL (≈ 1640 µM) | 200 µg/mL (≈ 819 µM) | > 400 µg/mL | > 400 µg/mL | > 400 µg/mL | > 400 µg/mL | > 400 µg/mL | C[Si]1(C)OB(O)c2cc(F)c(CO)c(F)c21 | 17 mm | inactive | inactive | inactive | inactive | inactive | inactive | 11 mm | MIC (Acinetobacter baumannii [15]): 400 µg/mL (≈ 1640 µM); MIC [16]: 200 µg/mL (≈ 819 µM); diameter of the inhibition zone (DIZ) (Escherichia coli [17]): inactive; diameter of the inhibition zone (DIZ) (Proteus mirabilis [18]): inactive; diameter of the inhibition zone (DIZ) (Enterobacter cloacae [19]): inactive; diameter of the inhibition zone (DIZ) (Pseudomonas aeruginosa [20]): inactive; diameter of the inhibition zone (DIZ) (Acinetobacter baumannii [21]): inactive; diameter of the inhibition zone (DIZ) [22]: inactive; diameter of the inhibition zone (DIZ) (Burkholderia cepacia): inactive; diameter of the inhibition zone (DIZ) [23]: inactive; fold change (FC) (Enterobacter cloacae [24]): 8; fold change (FC) (Pseudomonas aeruginosa [25]): 4; fold change (FC) [26]: 16 |
